Results published in article PMC12823633 (Cancer Chemotherapy and Pharmacology, 2026).

Experiments:
CYP2C19 = conditions: read-out: IC50, reversible inhibition; ref unpublished inhouse data; cited from earlier work
[1] = Adverse events, continuous administration period; type: in vivo, human (patients with solid tumors)
CYP3A = conditions: time-dependent inhibition; ref unpublished inhouse data; cited from earlier work
solid tumors = assay: Anti-tumor efficacy, continuous administration period; type: in vivo, human (patients with solid tumors)
Summary of the method: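 Open-label single-arm multicenter study in Japan. Test compound 250 mg given orally, fasted, on 5 consecutive days from Day 1 of repeated 21-day cycles (2 days off), until discontinuation. Investigator-assessed per RECIST 1.1. ORR is the % with best response CR/PR; DCR is the % with CR/PR/SD. OS in osteosarcoma runs from enrollment to death from any cause, censored at the last recorded follow-up or observation.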

[2] = TAS-115 trough plasma concentrations; type: in vivo, human (patients with solid tumors)
CYP2C9 = conditions: read-out: IC50, reversible inhibition; ref unpublished inhouse data; cited from earlier work
[3] = Adverse events, DDI evaluation period; type: in vivo, human (patients with solid tumors)
CYP2C8 = conditions: read-out: IC50, reversible inhibition; ref unpublished inhouse data; cited from earlier work
CYP2B6 = conditions: read-out: IC50, reversible inhibition; ref unpublished inhouse data; cited from earlier work
[4] = Continuous Administration Period (N=18)
[5] = continuous administration period
[6] = All patients (N=16), efficacy-evaluable
[7] = After Administration of TAS-115, DDI period (N=18)
[8] = Entire DDI Evaluation Period (N=18)

SMILES: CNC(=O)c1cc2c(Oc3ccc(NC(=S)NC(=O)Cc4ccccc4)cc3F)ccnc2cc1OC [TAS-115, pamufetinib]
- IC50 (CYP2C19): 4.23 µM
- Any >=Grade 3 TEAEs [1, 4]: 8 (44.4) N (%)
- Any >=Grade 3 TRAEs Related to TAS-115 [1, 4]: 6 (33.3) N (%)
- Any SAEs [1, 4]: 5 (27.8) N (%)
- Any TEAEs [1, 4]: 18 (100.0) N (%)
- Any TEAEs Leading to Death [1, 4]: 0 (0.0) N (%)
- Any TEAEs Leading to Discontinuation of Study Medication [1, 4]: 1 (5.6) N (%)
- Any TEAEs Leading to Dose Interruption of TAS-115 [1, 4]: 10 (55.6) N (%)
- Any TEAEs Leading to Dose Reduction of TAS-115 [1, 4]: 1 (5.6) N (%)
- Any TRAEs Leading to Death [1, 4]: 0 (0.0) N (%)
- Any TRAEs Leading to Discontinuation of Study Medication [1, 4]: 1 (5.6) N (%)
- Any TRAEs Related to TAS-115 [1, 4]: 17 (94.4) N (%)
- Any TRAEs Related to TAS-115 Leading to Dose Interruption of TAS-115 [1, 4]: 9 (50.0) N (%)
- Any TRAEs Related to TAS-115 Leading to Dose Reduction of TAS-115 [1, 4]: 1 (5.6) N (%)
- Any Treatment-Related SAEs [1, 4]: 2 (11.1) N (%)
- Grade 3 rash maculo-papular leading to discontinuation of TAS-115 [1, 5]: One patient
- TEAE blood creatine phosphokinase (CK) increased [1, 5]: 27.8%
- TRAE of ≥ Grade 3 related to TAS-115: anaemia [1, 5]: 11.1%
- TRAE related to TAS-115: alanine aminotransferase increased [1, 5]: 33.3%
- TRAE related to TAS-115: anemia [1, 5]: 27.8%
- TRAE related to TAS-115: aspartate aminotransferase increased [1, 5]: 55.6%
- TRAE related to TAS-115: blood CK increased [1, 5]: 27.8%
- TRAE related to TAS-115: platelet count decreased [1, 5]: 22.2%
- TRAE related to TAS-115: rash [1, 5]: 22.2%
- criteria for severe drug-induced liver injury (Hy’s law) [1, 5]: No criteria for severe drug-induced liver injury (Hy’s law) were met
- patients reporting TEAEs [1, 5]: 100%
- patients requiring dose interruption by AEs [1, 5]: 55.6%
- patients requiring dose reduction due to AEs related to TAS-115 [1, 5]: 5.6%
- patients with SAEs [1, 5]: 27.8%
- patients with TEAEs of ≥ Grade 3 [1, 5]: 44.4%
- patients with TRAEs of ≥ Grade 3 related to TAS-115 [1, 5]: 33.3%
- patients with TRAEs related to TAS-115 [1, 5]: 94.4%
- deaths ([1]; continuous administration period or within 30 days following discontinuation): No deaths occurred
- concentration of the inhibitor required to achieve 50% of the maximum inactivation rate (CYP3A): 28.5 µmol/L
- maximum inactivation rate constant (CYP3A): 0.0650 min⁻¹
- CR (solid tumors; [6]): 0 (0.0) N (%)
- Disease control rate (CR+PR+SD) (solid tumors; [6]): 6 (37.5) N (%)
- PD (solid tumors; [6]): 10 (62.5) N (%)
- PR (solid tumors; [6]): 1 (6.3) N (%)
- Progression-free survival, Censored (solid tumors; [6]): 2 (12.5) N (%)
- Progression-free survival, Event (solid tumors; [6]): 14 (87.5) N (%)
- Progression-free survival, Median (solid tumors; [6]): 2.1 month
- Response rate (CR+PR) (solid tumors; [6]): 1 (6.3) N (%)
- CR (solid tumors; Osteosarcoma (N=4)): 0 (0.0) N (%)
- Disease control rate (CR+PR+SD) (solid tumors; Osteosarcoma (N=4)): 2 (50.0) N (%)
- Overall survival, Censored (solid tumors; Osteosarcoma (N=4)): 1 (25.0) N (%)
- Overall survival, Event (solid tumors; Osteosarcoma (N=4)): 3 (75.0) N (%)
- Overall survival, Median (solid tumors; Osteosarcoma (N=4)): 13.8 month
- PD (solid tumors; Osteosarcoma (N=4)): 2 (50.0) N (%)
- PR (solid tumors; Osteosarcoma (N=4)): 1 (25.0) N (%)
- Progression-free survival, Censored (solid tumors; Osteosarcoma (N=4)): 0 (0.0) N (%)
- Progression-free survival, Event (solid tumors; Osteosarcoma (N=4)): 4 (100.0) N (%)
- Progression-free survival, Median (solid tumors; Osteosarcoma (N=4)): 7.0 month
- Response rate (CR+PR) (solid tumors; Osteosarcoma (N=4)): 1 (25.0) N (%)
- DCR (solid tumors; patients with solid tumors, 16 evaluable): 37.5%
- trough plasma concentration, arithmetic mean (standard deviation) ([2]; Day 4, 250 mg once daily oral): 834.5 (318.68) ng/mL
- trough plasma concentration, arithmetic mean (standard deviation) ([2]; Day 5, 250 mg once daily oral): 881.6 (378.03) ng/mL
- concentration at 24 h ([2]; human, plasma, po, 250 mg): 576 ng/mL
- IC50 (CYP2C9): 2.03 µM
- Any >=Grade 3 TEAEs [3, 7]: 2 (11.1) N (%)
- Any >=Grade 3 TRAEs [3, 7]: 1 (5.6) N (%)
- Any >=Grade 3 TRAEs Related to TAS-115 [3, 7]: 1 (5.6) N (%)
- Any SAEs [3, 7]: 0 (0.0) N (%)
- Any TEAEs [3, 7]: 15 (83.3) N (%)
- Any TEAEs Leading to Death [3, 7]: 0 (0.0) N (%)
- Any TEAEs Leading to Discontinuation of Study Medication [3, 7]: 0 (0.0) N (%)
- Any TEAEs Leading to Dose Interruption of TAS-115 [3, 7]: 0 (0.0) N (%)
- Any TEAEs Leading to Dose Reduction of TAS-115 [3, 7]: 0 (0.0) N (%)
- Any TRAEs [3, 7]: 15 (83.3) N (%)
- Any TRAEs Leading to Death [3, 7]: 0 (0.0) N (%)
- Any TRAEs Leading to Discontinuation of Study Medication [3, 7]: 0 (0.0) N (%)
- Any TRAEs Related to TAS-115 [3, 7]: 14 (77.8) N (%)
- Any TRAEs Related to TAS-115 Leading to Dose Interruption of TAS-115 [3, 7]: 0 (0.0) N (%)
- Any TRAEs Related to TAS-115 Leading to Dose Reduction of TAS-115 [3, 7]: 0 (0.0) N (%)
- Any Treatment-Related SAEs [3, 7]: 0 (0.0) N (%)
- Grade 3 or higher TRAE (anaemia) attributed to TAS-115 ([3]; DDI evaluation period): one patient
- patients reporting TEAEs ([3]; DDI evaluation period): 83.3%
- patients with TRAEs ([3]; DDI evaluation period): 83.3%
- patients with TRAEs related to TAS-115 ([3]; DDI evaluation period): 14 patients
- patients with TEAEs of ≥ Grade 3 ([3]; DDI evaluation period, anemia and lipase increased): 11.1%
- Any >=Grade 3 TEAEs [3, 8]: 2 (11.1) N (%)
- Any >=Grade 3 TRAEs [3, 8]: 1 (5.6) N (%)
- Any >=Grade 3 TRAEs Related to TAS-115 [3, 8]: 1 (5.6) N (%)
- Any SAEs [3, 8]: 0 (0.0) N (%)
- Any TEAEs [3, 8]: 15 (83.3) N (%)
- Any TEAEs Leading to Death [3, 8]: 0 (0.0) N (%)
- Any TEAEs Leading to Discontinuation of Study Medication [3, 8]: 0 (0.0) N (%)
- Any TEAEs Leading to Dose Interruption of TAS-115 [3, 8]: 0 (0.0) N (%)
- Any TEAEs Leading to Dose Reduction of TAS-115 [3, 8]: 0 (0.0) N (%)
- Any TRAEs [3, 8]: 15 (83.3) N (%)
- Any TRAEs Leading to Death [3, 8]: 0 (0.0) N (%)
- Any TRAEs Leading to Discontinuation of Study Medication [3, 8]: 0 (0.0) N (%)
- Any TRAEs Related to TAS-115 [3, 8]: 14 (77.8) N (%)
- Any TRAEs Related to TAS-115 Leading to Dose Interruption of TAS-115 [3, 8]: 0 (0.0) N (%)
- Any TRAEs Related to TAS-115 Leading to Dose Reduction of TAS-115 [3, 8]: 0 (0.0) N (%)
- Any Treatment-Related SAEs [3, 8]: 0 (0.0) N (%)
- IC50 (CYP2C8): 0.563 µM
- IC50 (CYP2B6): 6.03 µM
